V1aR counter: V1a receptor agonism, counter-screen for OXTR agonists | hit rate 0.25% among 320,000 | activation, % at 3 µM | P37288 | AID 2797 | CHO-V1R cells, Fluo-8 calcium fluorescence, agonist mode; 0% DMSO, 100% 3 nM vasopressin;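 active = activation above the mean activation of all tested compounds plus 3 SD, per screening run, cut at about 20% in these data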;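 note: signal is peak over basal fluorescence ratio across a 100 second FLIPR read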
zfTRPN1 agonist: activates the zebrafish TRPN1 channel; activation, % at 3 µM; hit rate 0.18% among 220,000; HEK293 zebrafish TRPN1-YFP, Fluo-8 calcium fluorescence; 100% = response to 87 µM carbachol;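 active = activation above its plate's cutoff, the mean activation of test wells on that plate plus 3 SD, cut at about 19% in these data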;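 note: 0% = DMSO alone and 100% = 87 µM carbachol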
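Control set: carbachol 87 µM as high control, DMSO as low control; system: HEK293 stable line with zebrafish TRPN1-YFP; read-out: % activation versus carbachol response; detection: intracellular calcium fluorescence with Fluo-8; doses: single test compound dose, 3 µM nominal, 0.3% DMSO; schedule: dye 1 h 37 °C plus 30 min RT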
TRPML3 ag: agonists of human TRPML3 channel; activation, % at 3 µM; AID 1448; hit rate 0.29% among 220,000; Q8TDD5; HEK293 TRPML3-YFP, Fluo-8 calcium fluorescence; 100% = the carbachol control signal;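 active = activation above its plate's cutoff, the mean activation of the plate's test wells plus 3 SD, cut at about 12% in these data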;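 note: 0% = DMSO only wells and 100% = carbachol wells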
Target sequence (Q8TDD5 whole entry, looked up): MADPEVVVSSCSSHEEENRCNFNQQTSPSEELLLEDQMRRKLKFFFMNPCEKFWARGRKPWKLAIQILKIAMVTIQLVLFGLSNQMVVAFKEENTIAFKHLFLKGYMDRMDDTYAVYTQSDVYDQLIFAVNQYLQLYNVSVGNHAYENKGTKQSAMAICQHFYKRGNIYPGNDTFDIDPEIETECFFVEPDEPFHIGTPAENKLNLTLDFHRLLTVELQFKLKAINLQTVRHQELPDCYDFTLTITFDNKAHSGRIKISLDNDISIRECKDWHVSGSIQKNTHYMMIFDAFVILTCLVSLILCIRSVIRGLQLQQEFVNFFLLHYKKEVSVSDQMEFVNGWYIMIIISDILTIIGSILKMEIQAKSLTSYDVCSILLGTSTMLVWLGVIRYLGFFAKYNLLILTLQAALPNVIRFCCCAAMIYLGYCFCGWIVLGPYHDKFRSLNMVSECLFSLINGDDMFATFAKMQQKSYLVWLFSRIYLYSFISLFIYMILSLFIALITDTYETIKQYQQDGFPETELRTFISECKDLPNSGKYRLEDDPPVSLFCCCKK
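Test system: HEK293 cells stably carrying human TRPML3-YFP; Doses: single dose, 3 µM final nominal compound, 0.3% DMSO final; Schedule: dye loading 1 h 37 °C then 30 min ambient, 125 s read; Technique: Fluo-8 calcium fluorescence; Benchmarks: high control carbachol 87 µM, low control DMSO.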
OXTR potentiate: human OXTR potentiation; CHO-OTR cells, Fluo-8 calcium fluorescence, potentiator mode; 0% = oxytocin EC15, 100% = EC100; hit rate 0.061% among 320,000; activation, % at 3 µM; P30559;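 active = activation above that plate's cutoff, the mean activation of tested compounds plus 3 SD, cut at about 6.6% in these data, passing the limit was not always enough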;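 note: 100% uses oxytocin at 75 nM as the full agonist control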
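Measured by – Fluo-8 calcium dye fluorescence · Test system – human OTR in CHO cells · Dosing – one concentration, 3.0 µM compound · Controls – EC15 oxytocin alone as 0%, 75 nM oxytocin as 100% · Evaluation – normalized max/min fluorescence ratio, % activation · Timing – 6 min pre-incubation, 100 s read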
OXTR agonist: agonists of human oxytocin receptor; P30559; CHO-OTR cells, Fluo-8 calcium fluorescence; normalized: DMSO 0%, oxytocin 100%; activation, % at 3 µM; hit rate 0.32% among 320,000; AID 2435;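 active = activation above the mean of all tested compounds plus 3 SD, cutoff set per screening run, cut at about 20% in these data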;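 note: peak over basal fluorescence ratio from a 100 s FLIPR kinetic read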
OXTR ag confirm: confirmation of human oxytocin receptor agonists; shares compounds with OXTR agonist; CHO-OTR cells, Fluo-8 calcium fluorescence, agonist; activation, % at 3 µM; hit rate 20% among 390; AID 434963;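 active = mean activation above about 20% derived from the earlier single-dose screen, limit read from the data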;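 note: peak over minimum fluorescence ratio per well during a 100 second FLIPR read; 0% = DMSO alone and 100% = oxytocin high control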
V1R ag counter 3x: V1R agonism in triplicate, counter-screen for OXTR agonists; shares compounds with OXTR agonist; CHO-V1R cells, Fluo-8 calcium fluorescence, agonist; activation, % at 3 µM; hit rate 10% among 390;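 active = mean activation over triplicate exceeds the hit threshold set in the earlier primary screen, cut at about 20% in these data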;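 note: peak over basal fluorescence ratio within a 100 second read; 0% = DMSO alone and 100% = 3 nM vasopressin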
OXTR pot cf: human OXTR potentiation, confirmation; activation, % at 3 µM; 180 tested, under 10 active; shares compounds with OXTR potentiate; CHO-OTR cells, Fluo-8 calcium fluorescence; scaled from low-dose to maximal oxytocin;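 active = mean percent activation over triplicates above a cutoff set from solvent-only control plates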;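 note: compounds tested in the presence of an EC15 dose of oxytocin; 0% = EC15 oxytocin with DMSO and 100% = EC100 oxytocin with DMSO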
Numbers without * were called inactive; x = not tested or not shown. Rows were chosen to be rich in hits. Some 0.55% of all compounds tested hit in one or more screens of this group.

SMILES | V1aR counter | zfTRPN1 agonist | TRPML3 ag | OXTR potentiate | OXTR agonist | OXTR pot cf | others
Cc1nn(-c2ccccc2)c(N)c1Sc1cccc([N+](=O)[O-])c1 | 2 | 3 | 0 | -12 | -1 | x
Cc1ccc(CC(=O)NCCc2ccc(S(N)(=O)=O)cc2)cc1 | 0 | x | x | -8 | 0 | x
COC(=O)Cn1c(=NC(=O)CSCC(=O)NC2CCCCC2)sc2cc(OC)ccc21 | -1 | 1 | 0 | 17* | -1 | -4
CN(C)c1ccc(CNC(=O)C2CCN(S(=O)(=O)c3ccc4c(c3)CCC(=O)N4)CC2)cc1 | 0 | 0 | 0 | 11* | 0 | -4
Cc1ccc(S(=O)(=O)c2nnn3c2nc(NC2CCN(Cc4ccccc4)CC2)c2ccccc23)cc1C | 0 | x | x | -10 | 20* | x | OXTR ag confirm=-1;V1R ag counter 3x=0
CCCC(=O)Nc1cc(S(=O)(=O)N2CCCCC2)ccc1N1CCOCC1 | 0 | x | x | 0 | 1 | x
COC(=O)Cc1ccc(N(Cc2ccccc2F)S(=O)(=O)c2ccc(C)cc2)cc1 | 3 | -1 | 0 | -18 | 3 | x
O=C(NC(=S)Nc1ccccc1N1CCOCC1)c1ccc(Br)cc1 | 1 | x | x | 14* | -1 | 3
CCCC(=O)Nc1cc(S(=O)(=O)N2CCOCC2)ccc1N1CCCCC1 | 0 | x | x | 13* | -1 | -7
CCOC(=O)Cn1c(=NC(=O)CSC(C)=O)sc2cc(OC)ccc21 | 0 | -2 | 0 | -10 | -1 | x
Cc1cc(C)nc(-n2nc(C)c(Sc3ccc(F)cc3)c2N)n1 | -1 | -2 | 0 | 11* | -2 | -7
Clc1ccc2c(c1)C(N1CCNCC1)Cc1ccccc1S2 (centres undefined) | 12 | 16 | 2 | -18 | 29* | x | OXTR ag confirm=21*;V1R ag counter 3x=7
Cc1ccc(S(=O)(=O)c2nnn3c2nc(NCCCN2CCCC2=O)c2ccccc23)cc1C | 3 | x | x | -8 | 1 | x
CN(NC(=O)c1c(Cl)cccc1Cl)c1cccc(Cl)n1 | -1 | -2 | 0 | 1 | -1 | x
Cc1ccc(S(=O)(=O)C2(C(=O)NC3CCCCC3C)CC2)cc1 (centres undefined) | -2 | -3 | 0 | 17* | -1 | -8
CCOC(=O)C1=C(c2cccc(F)c2)NC(=S)NC1C (centres undefined) | 0 | 2 | 0 | -3 | -1 | x
COCCCN1CCN(C2Cc3ccccc3Sc3ccc(Cl)cc32)CC1 (centres undefined) | 5 | 1 | 1 | -2 | 6 | x
O=C(O)c1cccc(NS(=O)(=O)c2cccc3nsnc23)c1 | -1 | 0 | 1 | 10.0* | 1 | -2
CC(=O)Nc1ccc(S(=O)(=O)N(C)C2CCN(C)CC2)cc1 | 1 | x | x | -7 | 0 | x
CC(Oc1cccc(Cl)c1)C(=O)Nc1ccc(S(=O)(=O)N(C)C2CCN(C)CC2)cc1 (centres undefined) | 15 | x | x | -12 | 22* | x | OXTR ag confirm=19;V1R ag counter 3x=14
Cc1onc(-c2ccccc2)c1C(=O)Nc1nnc(C(C)C)s1 | 0 | x | x | -1 | -1 | x
CCN1C(=O)N(CC)c2cccc3cccc1c23 | -1 | x | x | 11* | -2 | -4
C[N+](C)(C)CCOC(N)=O | 1 | x | x | -6 | 2 | x
Cc1ccc(-n2c(SCC(=O)NCc3ccco3)nc3c(sc4ccccc43)c2=O)cc1 | 1 | 4 | 0 | 0 | 1 | x
Cc1ccc2c(CC(=O)NCCc3ccc(S(N)(=O)=O)cc3)coc2c1 | -1 | 2 | 0 | 9.3* | 0 | -3
Clc1cccc2c1Sc1ccccc1CC2N1CCNCC1 (centres undefined) | 16 | -1 | 1 | -7 | 22* | x | OXTR ag confirm=8;V1R ag counter 3x=5
O=S(=O)(Nc1ccccc1)c1cccc2nsnc12 | 0 | x | x | -5 | 0 | x
Cc1onc(-c2ccccc2)c1C(=O)Nc1ncc([N+](=O)[O-])s1 | 10 | x | x | -14 | 21* | x | OXTR ag confirm=16;V1R ag counter 3x=12

Assay outcomes: PubChem, The Scripps Research Institute Molecular Screening Center
